# Laboratory results published in ChEMBL document CHEMBL1142730, “Design of HIV-1 protease inhibitors active on multidrug-resistant virus” (J Med Chem, 2005).
# Experiments:
# [1] = system: Human immunodeficiency virus 1; experiment: Protease inhibitory activity against HIV-1 r13025 mutant strain was determined; assay type: functional, organism-based
# [2] = In vitro solubility at was determined; pH=7; assay type: ADME
# Summary of the method: (§1)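 Aqueous solubility measured at pH 5 and pH 7, expressed in […].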
# [3] = organism: Rattus norvegicus; experiment: In vitro metabolic stability value after 30 min of incubation with liver microsomes of rat was determined; assay type: functional; settings: Microsome
# Summary of the method: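 Compound at 10 µM incubated at 37 °C with dog, human or rat liver microsomes. Residual parent compound quantified directly by LC-MS. Value is percent parent remaining after 30 min.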
# [4] = In vitro solubility at was determined; pH=5; assay type: ADME; summary of the method: as §1
# [5] = In vivo time to reach maximum plasma concentration value in wistar rat was determined at a dosage of 20 mg/kg; assay type: ADME, organism-based; design: dose 20 mg/kg
# Summary of the method: (§2)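 Wistar rats, single-dose study at 20 mg/kg, compound formulated in PEG400. Plasma Cmax, Tmax, t1/2 and AUC determined.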
# [6] = target: T1, Human immunodeficiency virus type 1 protease (Human immunodeficiency virus 1, UniProt Q72874); experiment: (§3) Binding affinity against HIV-1 protease
# Summary of the method: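 Isothermal titration calorimetry by displacement: the protease was pre-titrated with acetylpepstatin (300 µM) as the weaker binder, then the inhibitor (125 or 200 µM in the syringe) was injected to saturation into protease (9–21 µM). Buffer was 10 mM sodium acetate pH 5.0, 2% DMSO, 2 mM TCEP. Heats of dilution were subtracted, and each run was done at least twice.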
# [7] = system: Human immunodeficiency virus 1; experiment: Toxicity value against wild type HIV-1 IIIB was determined; assay type: functional
# Summary of the method: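 MT4 cells (150 000 cells/mL) mock-infected, run in parallel with HIV-infected cultures over an identical compound concentration range. Incubated 3 days at 37 °C, 5% CO₂. Reduced expression of the […] GFP reporter serves as the toxicity marker.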
# [8] = Maximum plasma concentration value in wistar rat was determined at a dosage of 20 mg/kg; assay type: ADME, organism-based; design: dose 20 mg/kg; summary of the method: as §2
# [9] = system: Caco-2; experiment: In vitro increase in apparent permeability from basolateral to apical was determined in Caco-2 (human colon carcinoma) cells; assay type: functional, cell-based
# Summary of the method: (§4)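 Caco-2 monolayer apparent permeability measured apical-to-basolateral and basolateral-to-apical; reported as Papp in cm/s (×10⁶).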
# [10] = system: Caco-2; experiment: In vitro increase in apparent permeability from apical to basolateral was determined in Caco-2 (human colon carcinoma) cells; assay type: functional, cell-based; summary of the method: as §4
# [11] = system: Human immunodeficiency virus 1; experiment: Protease inhibitory activity against HIV-1 r13034 mutant strain was determined; assay type: functional, organism-based
# [12] = system: Human immunodeficiency virus 1; experiment: Protease inhibitory activity against HIV-1 r13363 mutant strain was determined; assay type: functional, organism-based
# [13] = system: Human immunodeficiency virus 1; experiment: Protease inhibitory activity against HIV-1 GSS004421 mutant strain was determined; assay type: functional, organism-based
# [14] = In vivo area under the concentration time curve value in wistar rat was determined at a dosage of 20 mg/kg; assay type: ADME, organism-based; design: dose 20 mg/kg; summary of the method: as §2
# [15] = In vivo half life value in dog was determined at a dosage of 20 mg/kg; assay type: ADME, organism-based, Canis lupus familiaris; design: dose 20 mg/kg
# Summary of the method: (§5)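 Oral dosing in dog at 20 mg/kg, coadministered with ritonavir. Compound given as a solution in PEG400 or in 40% w/v hydroxypropyl-β-cyclodextrin with 2% citric acid. Plasma Cmax, Tmax, t1/2 and AUC determined.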
# [16] = Maximum plasma concentration value in dog was determined at a dosage of 20 mg/kg; assay type: ADME, organism-based, Canis lupus familiaris; design: dose 20 mg/kg; summary of the method: as §5
# [17] = In vivo area under the concentration time curve value in dog was determined at a dosage of 20 mg/kg; assay type: ADME, organism-based, Canis lupus familiaris; design: dose 20 mg/kg; summary of the method: as §5
# [18] = system: Human immunodeficiency virus 1; experiment: Protease inhibitory activity against wild type HIV-1 IIIB was determined; assay type: functional, organism-based
# [19] = In vivo time to reach maximum plasma concentration value in dog was determined at a dosage of 20 mg/kg; assay type: ADME, organism-based, Canis lupus familiaris; design: dose 20 mg/kg; summary of the method: as §5
# [20] = In vivo half life value in wistar rat was determined at a dosage of 20 mg/kg; assay type: ADME, organism-based; design: dose 20 mg/kg; summary of the method: as §2
# [21] = target: T1, Human immunodeficiency virus type 1 protease; experiment: as §3; remark: listed apart in the source
SMILES,pEC50 [1],solubility [2] [µg/mL],Metabolic stability [3] [%],solubility [4] [µg/mL],pCC50 [7],Papp [9] [×10⁻⁶ cm/s],Papp [10] [×10⁻⁶ cm/s],pEC50 [11],pEC50 [12],pEC50 [13],EC50 [18] [nM],further results
CNc1nc2ccc(S(=O)(=O)N(CC(C)C)C[C@@H](O)[C@H](Cc3ccccc3)NC(=O)O[C@H]3CO[C@H]4OCC[C@H]43)cc2o1,8.13,< 10,70,10,< 4.49,24,17.6,8.61,7.5,8.07,2,Tmax [5]: 1.4 h; Kd [6]: 0.9 nM; Cmax [8]: 927 ng/mL; AUC [14]: 1200 ng·h/mL; half-life [15]: 0.9 h; Cmax [16]: 986 ng/mL; AUC [17]: 2030 ng·h/mL; Tmax [19]: 2 h
CC(C)CN(C[C@@H](O)[C@H](Cc1ccccc1)NC(=O)O[C@H]1CO[C@H]2OCC[C@H]21)S(=O)(=O)c1ccc2nc(N)oc2c1,8.21,,90,,< 4.49,23.8,3.8,8.19,7.6,8.06,11.7,half-life [20]: 1.6 h; Tmax [5]: 1 h; Cmax [8]: 260 ng/mL; AUC [14]: 448 ng·h/mL
CC(C)CN(C[C@@H](O)[C@H](Cc1ccccc1)NC(=O)O[C@H]1CO[C@H]2OCC[C@H]21)S(=O)(=O)c1ccc2nc(N)sc2c1,8.51,< 10,77,< 10,4.77,27.3,9.9,8.42,7.9,8.59,9.12,
CNc1nc2ccc(S(=O)(=O)N(CC(C)C)C[C@@H](O)[C@H](Cc3ccccc3)NC(=O)O[C@H]3CO[C@H]4OCC[C@H]43)cc2s1,8.81,< 10,72,< 10,< 4.49,14.2,19.3,8.81,7.81,8.59,0.912,
CC(C)CN(C[C@@H](O)[C@H](Cc1ccccc1)NC(=O)O[C@H]1CO[C@H]2OCC[C@H]21)S(=O)(=O)c1ccc2nc(NCCN3CCCC3)sc2c1,7.88,< 10,56,90,< 4.49,21.7,3.5,7.91,7.49,7.86,11,Kd [6]: 0.0637 nM; half-life [15]: 1.66 h; Cmax [16]: 1970 ng/mL; AUC [17]: 6050 ng·h/mL; Tmax [19]: 0.5 h
CC(C)CN(C[C@@H](O)[C@H](Cc1ccccc1)NC(=O)O[C@H]1CO[C@H]2OCC[C@H]21)S(=O)(=O)c1ccc2nc(NCCN(C)C)sc2c1,7.84,40,19,410,< 4.49,26.6,6.1,8.09,7.67,7.9,11.2,
CC(C)CN(CC(O)C(Cc1ccccc1)NC(=O)OC1CCOC1)S(=O)(=O)c1ccc(N)cc1 (stereo not drawn),,,,,,,,,,,,Kd [21]: 0.4 nM
CC(C)c1nc(CN(C)C(=O)N[C@H](C(=O)N[C@@H](Cc2ccccc2)C[C@H](O)[C@H](Cc2ccccc2)NC(=O)OCc2cncs2)C(C)C)cs1 [RITONAVIR],5.99,,,,4.53,,,5.3,4.89,4.97,64.6,
CC(C)CN(C[C@@H](O)[C@H](Cc1ccccc1)NC(=O)O[C@H]1CO[C@H]2OCC[C@H]21)S(=O)(=O)c1ccc2nc(N(C)CCCN(C)C)sc2c1,6.95,1180,47,1640,4.68,8.5,2,7.32,6.08,6.71,14.8,half-life [15]: 2.9 h; Cmax [16]: 1680 ng/mL; AUC [17]: 6590 ng·h/mL; Tmax [19]: 1 h
CC(C)CN(C[C@@H](O)[C@H](Cc1ccccc1)NC(=O)O[C@H]1CO[C@H]2OCC[C@H]21)S(=O)(=O)c1ccc2nc(N(C)CCN3CCCC3)oc2c1,6.65,,,,< 4.49,,,6.73,5.85,6.55,33.1,
CC(C)CN(C[C@@H](O)[C@H](Cc1ccccc1)NC(=O)O[C@H]1CO[C@H]2OCC[C@H]21)S(=O)(=O)c1ccc2ncsc2c1,7.83,,,,< 4.49,,,8.11,6.57,7.78,1.1,
CC(C)CN(C[C@@H](O)[C@H](Cc1ccccc1)NC(=O)O[C@H]1CO[C@H]2OCC[C@H]21)S(=O)(=O)c1ccc2nc(N(C)CCCN3CCCC3)oc2c1,6.63,,,,< 4.49,,,6.34,5.22,6.22,69.2,
CC(C)CN(C[C@@H](O)[C@H](Cc1ccccc1)NC(=O)O[C@H]1CO[C@H]2OCC[C@H]21)S(=O)(=O)c1ccc2nc(N(C)CCN3CCCC3)sc2c1,6.5,,,,4.52,,,6.85,5.64,6.29,5.62,
"CC(C)CN(C[C@@H](O)[C@H](Cc1ccccc1)NC(=O)OC1CCOC1)S(=O)(=O)c1ccc(N)cc1 (single isomer, unassigned)",6.43,,,,< 4.49,,,6.01,4.95,5.75,43.7,
